Here are results for one compound from ChEMBL document CHEMBL1156469 (2007).

Calls of active or inactive are those of the source. No cut-off for these calls is given here.

The subject of assay [1] is MC3T3-E1. The assay can be described thus: Increase in BMP2 mRNA levels in mouse MC3T3-E1 cells at 1 uM by RT-PCR method. The settings on record: TDE = time-dependent effect. In kind it is functional, cell-based. An outline of the steps: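 Cells treated with 1 μm for 48 h; BMP-2 mRNA measured by quantitative real-time RT-PCR (SYBR Green, 0.5 μm each primer, 4 mm MgCl2, fluorescence read at 82 °C) and normalized.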

Assay [2] has as its system MC3T3-E1. In words: Reversal of induction in ER.DNA complex in mouse MC3T3-E1 cells at 1 uM by RT-PCR in presence of ICI-182780. Format: functional, cell-based. An outline of the steps:
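BMP-2 promoter quantified by real-time PCR (45 cycles, 61 °C anneal), reported as IP-to-input Ct ratio. DN-Src by 3 μg vector, PP2 at 10 μM; ICI182780 and tamoxifen at indicated concentrations.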

Assay [3] relates to Osteoblast. The assay can be described thus: Effect on twist gene homolog 1 gene expression in rat primary osteoblast cells assessed as expression ratio of treated to untreated control by microarray analysis. Format: functional. An outline of the steps:
(§1)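 GEArray Q series Mouse Osteogenesis cDNA array profiling osteogenic-differentiation genes in treated versus vehicle-treated primary osteoblasts.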

Assay [4] concerns Osteoblast. The assay can be described thus: Effect on vascular cell adhesion molecule 1 gene expression in rat primary osteoblast cells assessed as expression ratio of treated to untreated control by microarray analysis. In kind it is functional. Put shortly: as §1
The subject of assay [5] is Osteoblast. In words: Effect on platelet derived growth factor alpha gene expression in rat primary osteoblast cells assessed as expression ratio of treated to untreated control by microarray analysis. Format: functional. An outline of the steps: (§2)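 Resveratrol-treated and vehicle-treated primary osteoblasts were profiled on a mouse osteogenesis-focused cDNA array (GEArray Q series) built to track gene expression during osteogenic differentiation. Each gene's signal in treated cells was expressed as a ratio to untreated control.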

The test system of assay [6] is Osteoblast. The assay can be described thus: Effect on actin beta gene expression in rat primary osteoblast cells assessed as expression ratio of treated to untreated control by microarray analysis. Format: functional.
In the next assay the test system is MDA-MB-231. The assay can be described thus: Antitumor activity against human MDA-MB-231 cells xenografted in SCID mouse orthotropic model assessed as inhibition of 17beta estradiol-induced tumor formation at 10 mg/kg for 2 days. Format: functional. Also noted: scale not given: the % may be the effect or the level left. Put shortly:
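Tumor cells were inoculated orthotopically into the mammary fat pad of 6-week-old female SCID mice. […] Tumor volume was calculated as LW2/2. Tumor formation was scored as mice with tumors per total (20 per group), and tumor weight as mean ± S.D. Groups were compared by one-way ANOVA with LSD post-hoc comparisons.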
Background: In xenograft studies the graft and the host belong to different species.

The subject of assay [7] is Osteoblast. In words: Effect on annexin A5 gene expression in rat primary osteoblast cells assessed as expression ratio of treated to untreated control by microarray analysis. In kind it is functional.
Assay [8] has as its system Osteoblast. The assay can be described thus: Effect on secreted acidic cysteine rich glycoprotein gene expression in rat primary osteoblast cells assessed as expression ratio of treated to untreated control by microarray analysis. In kind it is functional. An outline of the steps: as §2
The target in assay [9] is T1, Estrogen receptor (Mus musculus) (UniProt P19785).
T1 sequence (whole entry): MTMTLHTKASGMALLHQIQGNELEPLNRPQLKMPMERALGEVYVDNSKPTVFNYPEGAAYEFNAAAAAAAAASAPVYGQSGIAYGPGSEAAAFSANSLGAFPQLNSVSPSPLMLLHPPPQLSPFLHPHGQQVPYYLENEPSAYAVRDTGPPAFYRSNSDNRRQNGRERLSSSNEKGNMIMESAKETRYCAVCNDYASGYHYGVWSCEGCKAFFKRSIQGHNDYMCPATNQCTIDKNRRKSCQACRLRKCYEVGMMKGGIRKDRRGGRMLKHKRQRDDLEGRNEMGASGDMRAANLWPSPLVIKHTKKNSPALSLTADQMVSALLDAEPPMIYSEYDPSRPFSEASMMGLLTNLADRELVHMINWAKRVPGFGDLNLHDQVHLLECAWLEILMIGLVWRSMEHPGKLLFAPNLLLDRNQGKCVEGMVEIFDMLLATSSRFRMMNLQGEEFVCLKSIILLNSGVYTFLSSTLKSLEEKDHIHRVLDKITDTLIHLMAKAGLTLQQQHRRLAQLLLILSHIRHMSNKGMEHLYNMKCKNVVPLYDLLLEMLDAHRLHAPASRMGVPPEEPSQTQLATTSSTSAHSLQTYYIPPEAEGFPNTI
In words: Reversal of increase in DNA-binding activity of ERalpha in nuclear extracts of mouse MC3T3-E1 cells by electrophoretic mobility shift assays in presence of ICI-182780. In kind it is cell-based. Put shortly: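 Nuclear extracts of MC3T3-E1 cells. ER-binding probe [α-32P]dCTP end-labeled, 20-min binding at room temperature, 5-fold unlabeled competitor where used. Complexes resolved on 5% nondenaturing PAGE in Tris-borate-EDTA pH 8.3, then autoradiography.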
On the technique in general: In EMSA bound probe runs differently from free probe, usually more slowly.

Assay [10] concerns Osteoblast. In words: Increase in osteopontin levels in rat primary osteoblast cells at 1 uM after 72 hrs by ELISA. In kind it is functional, cell-based. Put shortly:
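Cells treated with 1 μm for 72 h; osteocalcin or osteopontin in culture medium by sandwich ELISA, HRP-streptavidin/TMB, 450 nm; percent change versus untreated control.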
For orientation: An ELISA detects its analyte on a solid surface through an enzyme-linked reagent.

In assay [11] the target is RAC-alpha serine/threonine-protein kinase (Homo sapiens) (UniProt P31749). In words: Reversal of induction of Akt inactivation in human MDA-MB-231 cells transfected with constitutively activated Akt mutant. Format: cell-based.
RAC-alpha serine/threonine-protein kinase (Homo sapiens), sequence (P31749 whole entry): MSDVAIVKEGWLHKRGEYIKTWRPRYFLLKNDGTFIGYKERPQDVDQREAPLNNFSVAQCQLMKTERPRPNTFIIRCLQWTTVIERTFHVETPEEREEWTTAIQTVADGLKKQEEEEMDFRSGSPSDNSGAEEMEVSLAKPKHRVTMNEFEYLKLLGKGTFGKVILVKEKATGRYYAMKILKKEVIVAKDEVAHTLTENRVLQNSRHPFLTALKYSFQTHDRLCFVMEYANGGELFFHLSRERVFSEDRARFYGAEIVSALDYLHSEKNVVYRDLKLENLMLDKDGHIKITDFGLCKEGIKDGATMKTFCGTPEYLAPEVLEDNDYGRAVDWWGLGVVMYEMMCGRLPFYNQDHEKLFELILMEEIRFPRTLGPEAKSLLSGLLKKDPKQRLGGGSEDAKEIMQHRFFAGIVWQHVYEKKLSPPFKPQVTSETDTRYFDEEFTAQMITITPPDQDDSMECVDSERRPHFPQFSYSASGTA
The nature of assay [12]: Reversal of increase in pBMP2 expression in rat primary osteoblast cells transfected with dominant-negative mutant Src expression vector at 1 uM by luciferase method. In kind it is functional, cell-based.
Assay [13] deals with T1, Estrogen receptor (Mus musculus). The assay can be described thus: Increase in DNA-binding activity of ERalpha in nuclear extracts of mouse MC3T3-E1 cells by electrophoretic mobility shift assays. In kind it is cell-based. Put shortly: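 MC3T3-E1 nuclear extracts incubated with 32P end-labeled ERα probe for 20 min at room temperature in 20 μl; 5-fold unlabeled competitor for specificity; 5% nondenaturing PAGE in Tris-borate-EDTA pH 8.3, autoradiography at –70 °C.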

Assay [14] has as its system Osteoblast. In words: Effect on serine proteinase inhibitor clade H1 gene expression in rat primary osteoblast cells assessed as expression ratio of treated to untreated control by microarray analysis. Format: functional. Put shortly:
as §2

The test system of assay [15] is Osteoblast. In words: Effect on integrin beta 1 gene expression in rat primary osteoblast cells assessed as expression ratio of treated to untreated control by microarray analysis. In kind it is functional. An outline of the steps:
as §2

For assay [16], the target named is Proto-oncogene tyrosine-protein kinase Src (Mus musculus) (UniProt P05480). In words: Increase in Src kinase phosphorylation in mouse MC3T3-E1 cells at 1 uM. In kind it is cell-based. Put shortly: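 MC3T3-E1 cells, with or without DN-Src vector (3 μg) or PP2 (10 μm), treated ± 1 μm; Src phosphorylation by Western blot; three independent experiments.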
Proto-oncogene tyrosine-protein kinase Src (Mus musculus), sequence (P05480 2-535 limits assumed): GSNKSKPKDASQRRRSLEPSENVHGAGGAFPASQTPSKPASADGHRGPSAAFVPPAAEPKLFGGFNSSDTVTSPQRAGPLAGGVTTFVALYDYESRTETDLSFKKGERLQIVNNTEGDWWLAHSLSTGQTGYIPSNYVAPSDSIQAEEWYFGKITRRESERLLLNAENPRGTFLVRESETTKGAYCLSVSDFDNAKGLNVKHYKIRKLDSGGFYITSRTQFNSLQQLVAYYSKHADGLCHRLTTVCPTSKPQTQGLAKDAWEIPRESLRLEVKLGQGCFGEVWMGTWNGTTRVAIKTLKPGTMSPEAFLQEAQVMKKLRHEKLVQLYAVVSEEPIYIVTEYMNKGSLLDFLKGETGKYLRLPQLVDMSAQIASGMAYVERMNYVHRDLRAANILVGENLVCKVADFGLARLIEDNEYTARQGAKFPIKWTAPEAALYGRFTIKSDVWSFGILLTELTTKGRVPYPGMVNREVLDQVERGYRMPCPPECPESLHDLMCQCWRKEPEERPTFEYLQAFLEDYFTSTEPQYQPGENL
The target of assay [17] is Forkhead box protein O3 (Homo sapiens) (UniProt O43524). The assay can be described thus: Reversal of induction of FOXO3a activity in human MDA-MB-231 cells transfected with constitutively activated Akt mutant. Format: cell-based.
Forkhead box protein O3 (Homo sapiens), sequence (O43524 whole entry): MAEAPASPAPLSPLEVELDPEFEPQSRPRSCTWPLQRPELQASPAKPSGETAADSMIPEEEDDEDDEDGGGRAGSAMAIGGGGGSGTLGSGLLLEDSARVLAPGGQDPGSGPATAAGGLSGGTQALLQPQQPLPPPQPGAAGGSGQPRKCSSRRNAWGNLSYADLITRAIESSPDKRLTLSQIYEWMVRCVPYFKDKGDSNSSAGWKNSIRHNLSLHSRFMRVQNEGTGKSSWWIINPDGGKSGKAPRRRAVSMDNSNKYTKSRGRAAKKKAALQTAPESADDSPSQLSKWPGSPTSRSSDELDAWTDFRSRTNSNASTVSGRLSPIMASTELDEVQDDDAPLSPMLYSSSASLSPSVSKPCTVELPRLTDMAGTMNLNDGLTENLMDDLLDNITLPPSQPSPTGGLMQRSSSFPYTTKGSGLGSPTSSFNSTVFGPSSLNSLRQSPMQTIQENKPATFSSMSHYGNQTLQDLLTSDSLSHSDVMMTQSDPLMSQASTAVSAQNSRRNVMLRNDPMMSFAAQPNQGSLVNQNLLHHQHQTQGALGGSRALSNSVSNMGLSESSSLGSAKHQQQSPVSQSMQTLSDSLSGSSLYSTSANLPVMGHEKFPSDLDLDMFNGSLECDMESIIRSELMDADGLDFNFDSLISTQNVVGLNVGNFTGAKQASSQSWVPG
The subject of assay [18] is Osteoblast. The assay can be described thus: Effect on MAD homolog 6 gene expression in rat primary osteoblast cells assessed as expression ratio of treated to untreated control by microarray analysis. In kind it is functional.
Assay [19] has as its system Osteoblast. The assay can be described thus: Effect on matrix metalloprotease 10 gene expression in rat primary osteoblast cells assessed as expression ratio of treated to untreated control by microarray analysis. In kind it is functional. Put shortly: as §2
Assay [20] concerns Osteoblast. The assay can be described thus: Effect on fibronectin 1 gene expression in rat primary osteoblast cells assessed as expression ratio of treated to untreated control by microarray analysis. Format: functional.
The subject of assay [21] is MC3T3-E1. In words: Increase in BMP2 expression in mouse MC3T3-E1 cells expressing pBMP2 mutant at 1 uM after 4 hrs by luciferase method relative to control. In kind it is functional, cell-based. An outline of the steps: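 MC3T3-E1 cells transfected with BMP-2 promoter–luciferase constructs (full promoter or deletions), treated with 1 μm or vehicle for 4 h; Dual-Luciferase assay; means ± S.D.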

Turning to `Oc1ccc(/C=C/c2cc(O)cc(O)c2)cc1` [RESVERATROL], the Activity entry with MC3T3-E1 [1] is “tde”; in the assay on MC3T3-E1 [2], “Dose-dependent effect”; in the assay on MDA-MB-231, 85%. The Ratio in the assay with Osteoblast [3] turned out to be 3.77; in the assay with Osteoblast [4], 0.46; in the assay on Osteoblast [5], 4.34; in the assay on Osteoblast [6] it was 1; with Osteoblast [7], 4.02; in the assay on Osteoblast [8] it was 1.6. For the same compound, the Ratio worked out at 2.82 in the assay with Osteoblast [14]; 2.97 with Osteoblast [15]; 0.38 with Osteoblast [18]; 1 in the assay on Osteoblast [19]; 8.76 in the assay on Osteoblast [20]. Moreover, the outcome (in assay [9]; in the assay with Osteoblast [10]; in assay [11]; in assay [12]; in assay [13]; in assay [16]) was Active. The outcome (in assay [17]; in the assay on MC3T3-E1 [21]) was Active.
